# Activity calls are given as the source filed them. The calls are words filed in the database; no cut-off is given here.
# Columns and labels:
# HL-60 [1] = experiment: Induction of autophagy in human HL60 cells assessed as […] in LC3B-2 levels at 10 uM after 16 hrs in presence of lysosomal inhibitor chloroquine by immunoblot analysis; type: functional, cell-based
# Outline: (§1)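 HL-60 in serum-supplemented RPMI 1640, or starved in Earle's Balanced Salts for 15 min beforehand, then treated with 10 μM compound with or without 40 μM chloroquine for 1 h 45 min or 16 h. LC3B-II measured by immunoblot, densitometry normalized to actin, three independent experiments, Student's T-test.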
# NIH3T3 [2] = experiment: Cytotoxicity against mouse NIH/3T3 cells after 48 hrs by MTT assay; type: cell-based; settings: NIH3T3, 48 h
# Outline: (§2)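 Cells seeded at 12,000 to 17,000 per well depending on line, incubated overnight, then given serial dilutions of ligand for 48 h. MTT at 2.5 mg/mL added for 4 h at 37 °C, formazan solubilized overnight (10% SDS, 45% dimethylformamide, pH 5.5), absorbance read at 595/690 nm. IC50 from log-dose response curves; mean ± SE of three independent assays.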
# HL-60 [3] = experiment: Induction of autophagy in serum starved human HL60 cells assessed as increase in LC3B-2 levels at 10 uM after 105 mins by immunoblot analysis; type: functional, cell-based; outline: as §1
# NB-4 [4] = experiment: Induction of differentiation in human NB4 cells at 500 nM after 24 hrs in presence of ATRA by CD11c staining-based flow cytometric analysis; type: functional, cell-based
# Outline: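 NB4 exposed to 0.5 μM compound together with 1 μM ATRA for 24 h. Cells stained with PE-conjugated CD11c (mouse IgG1-PE control) for 1 h at 4 °C in the dark, washed, resuspended in PBS with propidium iodide (0.25 μg/mL), then analysed by flow cytometry. Biological triplicates, mean ± S.E.M.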
# NB-4 [5] = experiment: Cell cycle arrest in human NB4 cells assessed as accumulation of cells at G2/M phase at 50 to 10000 nM after 24 hrs by propidium iodide staining-based flow cytometric analysis; type: functional
# Outline: (§3)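 NB4 cultured at 37 °C, 5% CO2 in RPMI-1640 with 10% heat-inactivated FBS. Treated at 50 and 100 nM, 1 and 10 μM for 24 h. Cells fixed/permeabilized in 70% ethanol overnight at 4 °C, then given RNase and 20 μg/ml PI for 30 min. Doublets excluded, 20,000 events per sample; cell-cycle phase distribution analysed.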
# NIH3T3 [6] = experiment: Cytotoxicity against mouse NIH/3T3 cells harboring MDR G185 after 48 hrs by MTT assay; type: functional, cell-based; settings: NIH3T3, 48 h; outline: as §2
# HL-60 [7] = experiment: Cell cycle arrest in human HL60 cells assessed as accumulation of cells at G2/M phase at 10 uM after 24 hrs by propidium iodide staining-based flow cytometric analysis; type: functional
# Outline: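 HL-60 exposed to 10 μM for 24 h, vehicle 0.1% DMSO. Cells plated at 2×10^5 cells/mL, stained in PBS with 0.1% sodium citrate, 0.1% NP40 and propidium iodide for 30 min at room temperature in the dark. DNA content by flow cytometry; G2/M fraction reported.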
# [8] = Apparent solubility of compound in sodium phosphate buffer at 15 uM after 20 mins; type: physicochemical
# Tubulin (Homo sapiens) [9] = target: T1, Tubulin (Homo sapiens) (UniProt P68371+Q9H4B7+P0DPH7+P68366+Q13509+Q71U36+P04350+Q3ZCM7+P07437+P68363+Q9BQE3+Q6PEY2+Q13885+Q9BVA1+Q9BUF5); experiment: Binding affinity to tubulin (unknown origin) by analytical ultracentrifugation
# Tubulin (Homo sapiens) [10] = target: T1, Tubulin (Homo sapiens); experiment: Inhibition of tubulin (unknown origin) polymerization at 27.5 uM measured over 70 mins by turbidity method; type: protein-complex assay
# Outline: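 Tubulin at 25 µM in GAB buffer (10 mM sodium phosphate, 30% glycerol, 1 mM EGTA, 6 mM MgCl2, 1 mM GTP, pH 6.7) with 27.5 µM compound or DMSO vehicle. Turbidity is read at 355 nm for 70 min at 37 °C. Data are normalized to the initial stable absorbance plateau to correct for compound absorbance.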
# [11] = Ratio of IC50 for mouse NIH/3T3 cells harboring MDR G185 to IC50 for mouse NIH/3T3 cells
# Outline: (§4)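 Relative resistance: IC50 in the P-gp overexpressing resistant line divided by IC50 in the parental line. Both IC50s came from the 48 h MTT assay (serial dilutions, absorbance at 595/690 nm, log-dose response curves, three independent assays).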
# HL-60 [12] = experiment: Induction of autophagy in serum starved human HL60 cells assessed as increase in LC3B-2 levels at 10 uM after 105 mins in presence of lysosomal inhibitor chloroquine by immunoblot analysis; type: functional, cell-based; outline: as §1
# NB-4 [13] = experiment: Cell cycle arrest in human NB4 cells assessed as accumulation of cells at G1 phase after 24 hrs by propidium iodide staining-based flow cytometric analysis; type: functional; outline: as §3
# NB-4 [14] = experiment: Cell cycle arrest in human NB4 cells at 50 to 10000 nM after 24 hrs by propidium iodide staining-based flow cytometric analysis; type: functional; outline: as §3
# A2780 = experiment: Cytotoxicity against human A2780 cells after 48 hrs by MTT assay; type: functional, cell-based; settings: A2780, 48 h; outline: as §2
# [15] = Ratio of IC50 for human A2780AD cells to IC50 for human A2780 cells; type: functional; outline: as §4
# [16] = Cytotoxicity against human A2780AD cells after 48 hrs by MTT assay; type: functional, cell-based; outline: as §2
# Tubulin (Homo sapiens) [17] = target: T1, Tubulin (Homo sapiens); experiment: Displacement of podophyllotoxin from tubulin (unknown origin) by ultracentrifugation method; type: protein-complex assay
# HCC827 [18] = experiment: Cytotoxicity against human HCC827 cells assessed as reduction in cell survival at 0.1 to 10 uM after 18 hrs by MTT assay; type: functional, cell-based
# Outline: (§5)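 Seeded at 2,500 cells/well in medium with 10% serum. After adhesion, exposed to 0.1, 1 and 10 μM in medium with 5% serum for 18 h. Medium then replaced with fresh medium containing 1.2 mM MTT for 4 h; formazan dissolved in DMSO, absorbance at 540 nm. Results given as % of basal response.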
# A549 = experiment: Cytotoxicity against human A549 cells assessed as reduction in cell survival at 0.1 to 10 uM after 18 hrs by MTT assay; type: functional, cell-based; outline: as §5
# NCI-H929 [19] = experiment: Cytotoxicity against human NCI-H929 cells after 48 hrs by MTT assay; type: functional, cell-based; settings: NCI-H929, 48 h
# Outline: (§6)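 Cells (NCI-H929 in RPMI-1640 GlutaMAX; SCC4 in DMEM GlutaMAX; 10% FBS, 37 °C, 5% CO2) treated with increasing concentrations for 48 h. IC50 is the mean of three independent experiments.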
# PC-9 [20] = experiment: Induction of apoptosis in human PC9 cells assessed as increase in p21 expression at 10 uM after 18 hrs by Western blot analysis; type: functional, cell-based
# Outline: (§7)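 PC9 and HCC827 maintained in DMEM with 10% FBS, then exposed to 10 μM compound for 18 h in 5% serum. Caspase 3 activation and cell cycle proteins examined by western blot.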
# [21] = Solubility of compound in pH 7.4 aqueous solution after 12 hrs by HPLC analysis; type: physicochemical
# Outline: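 Water solubility at pH 7.4 measured by HPLC analysis.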
# Ca9-22 [22] = experiment: Cytotoxicity against human Ca9-22 cells after 72 hrs by MTT assay; type: functional, cell-based; settings: Ca9-22, 72 h
# B16-F1 = experiment: Cytotoxicity against mouse B16-F1 cells assessed as reduction in cell survival at 0.1 to 10 uM after 18 hrs by MTT assay; type: functional, cell-based; outline: as §5
# [23] = Solubility of compound in pH 3 aqueous solution after 12 hrs by HPLC analysis; type: physicochemical
# SCC-4 [24] = experiment: Induction of apoptosis in human SCC4 cells at 500 nM after 48 hrs by Annexin V/propidium iodide staining-based flow cytometric analysis relative to control; type: functional
# Outline: (§8)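 Seeding density: NCI-H929 and Ca9.22 at 30×10^4 cells/mL, SCC4 at 15×10^4 cells/mL. Cells exposed 48 h to compound (500 nM; 50 μM in SCC4 for one compound) or vehicle (1% EtOH v/v). Annexin V/PI staining, flow cytometry, 10,000 cells gated on vehicle-treated cells. Three independent experiments, mean ± S.E.M, T-test.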
# PC-9 [25] = experiment: Induction of apoptosis in human PC9 cells assessed as increase in caspase-3 expression at 10 uM after 18 hrs by Western blot analysis; type: functional, cell-based; outline: as §7
# HCC827 [26] = experiment: Induction of apoptosis in human HCC827 cells assessed as increase in p21 expression at 10 uM after 18 hrs by Western blot analysis; type: functional, cell-based; outline: as §7
# HCC827 [27] = experiment: Induction of apoptosis in human HCC827 cells assessed as reduction in cyclin D1 expression at 10 uM after 18 hrs by Western blot analysis; type: functional, cell-based; outline: as §7
# PC-9 [28] = experiment: Induction of apoptosis in human PC9 cells assessed as reduction in cyclin D1 expression at 10 uM after 18 hrs by Western blot analysis; type: functional, cell-based; outline: as §7
# HCC827 [29] = experiment: Cytotoxicity against human HCC827 cells assessed as reduction in cell survival at 0.1 to 10 uM after 50 to 60 hrs by MTT assay; type: functional, cell-based
# PC-9 [30] = experiment: Cytotoxicity against human PC9 cells assessed as reduction in cell survival at 0.1 to 10 uM after 18 hrs by MTT assay; type: functional, cell-based; outline: as §5
# HL-60 [31] = experiment: Induction of autophagy in human HL60 cells assessed as increase in LC3B-2 levels at 10 uM after 105 mins in presence of lysosomal inhibitor chloroquine by immunoblot analysis; type: functional, cell-based; outline: as §1
# HCC827 [32] = experiment: Induction of apoptosis in human HCC827 cells assessed as increase in caspase-3 expression at 10 uM after 18 hrs by Western blot analysis; type: functional, cell-based; outline: as §7
# Ca9-22 [33] = experiment: Cytotoxicity against human Ca9-22 cells after 48 hrs by MTT assay; type: functional, cell-based; settings: Ca9-22, 48 h
# NCI-H929 [34] = experiment: Induction of apoptosis in human NCI-H929 cells at 500 nM after 48 hrs by Annexin V/propidium iodide staining-based flow cytometric analysis relative to control; type: functional; outline: as §8
# Ca9-22 [35] = experiment: Cytotoxicity against human Ca9-22 cells after 24 hrs by MTT assay; type: functional, cell-based; settings: Ca9-22, 24 h
# SCC-4 [36] = experiment: Cytotoxicity against human SCC4 cells after 48 hrs by MTT assay; type: functional, cell-based; settings: SCC-4, 48 h; outline: as §6
# B16-F10 = experiment: Cytotoxicity against mouse B16F10 cells assessed as reduction in cell survival at 0.1 to 10 uM after 18 hrs by MTT assay; type: functional, cell-based; outline: as §5
# Ca9-22 [37] = experiment: Induction of apoptosis in human Ca9-22 cells at 500 nM after 48 hrs by Annexin V/propidium iodide staining-based flow cytometric analysis relative to control; type: functional, cell-based; outline: as §8
# SCC-4 [38] = experiment: Induction of apoptosis in human SCC4 cells at 50 uM after 48 hrs by Annexin V/propidium iodide staining-based flow cytometric analysis relative to control; type: functional; outline: as §8
SMILES,IC50 (NIH3T3 [2]),Activity (HL-60 [3]),IC50 (NIH3T3 [6]),Activity (HL-60 [7]),"solubility at 20 min, 15 µM [8]",Kb (Tubulin (Homo sapiens) [9]),inhibition (Tubulin (Homo sapiens) [10]),Ratio IC50 [11],Activity (NB-4 [13]),IC50 (A2780),Ratio IC50 [15],IC50 [16],IC50 (NCI-H929 [19]),IC50 (Ca9-22 [22]),IC50 (Ca9-22 [33]),IC50 (Ca9-22 [35]),IC50 (SCC-4 [36]),also measured
CC(=O)OC1=C(c2ccc3c(c2)OCO3)Oc2cc3ccccc3cc2-n2cccc21,2780 nM,Active,2040 nM,Active,0.14 µM,2 ×10⁷ /M,Active,0.73,Dose-dependent effect,2050 nM,3.46,7100 nM,,,,,,Activity (HL-60 [1]): Active; Activity (NB-4 [4]): Active; Activity (NB-4 [5]): Active; Activity (HL-60 [12]): Active; Activity (NB-4 [14]): inactive; inhibition (Tubulin (Homo sapiens) [17]): Active
CC(=O)OC1=C(c2cccc3ccccc23)Oc2cc3ccccc3cc2-n2cccc21,126 nM,Active,306 nM,Active,0.62 µM,4.4 ×10⁷ /M,Active,2.42,Dose-dependent effect,249 nM,0.96,240 nM,376 nM,83 nM,170 nM,210 nM,160 nM,Activity (HCC827 [18]): Active; Activity (A549): Active; Activity (PC-9 [20]): Active; solubility at 12 h [21]: 26 µM; Activity (B16-F1): Active; solubility at 12 h [23]: 29.4 µM; Activity (SCC-4 [24]): >40%; Activity (PC-9 [25]): Active; Activity (HCC827 [26]): Active; Activity (HCC827 [27]): Active; Activity (PC-9 [28]): Active; Activity (HCC827 [29]): inactive; Activity (PC-9 [30]): Active; Activity (HL-60 [31]): Active; Activity (HCC827 [32]): Active; Activity (NCI-H929 [34]): >40%; Activity (B16-F10): Active
CC(=O)OC1=C(c2ccccc2-c2ccccc2)Oc2ccccc2-n2cccc21,,,,,,,,,,,,,> 50000 nM,4500 nM,6300 nM,8000 nM,9370 nM,Activity (Ca9-22 [37]): inactive; Activity (SCC-4 [38]): >40%

# From ChEMBL document CHEMBL4382230, “Structure-activity relationships, biological evaluation and structural studies of novel pyrrolonaphthoxazepines as antitumor agents” (Eur J Med Chem, 2019)
